≈ marks a conversion by molar mass, not a printed value. Calls of active or inactive are those of the source. The calls are words filed in the database; no cut-off is given here.
Experiments:
Echinochloa oryzicola [1] = assay: Herbicidal activity against Echinochloa oryzicola assessed as visual damage 250 g/ha measured after 3 weeks; format: functional, organism-based
How it was run: (§1)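 Flooded greenhouse pot test with soil of 1.5% total carbon, pH 5.6. Eight annual weed species sown at 0.5–1.0 cm in one pot, under 3 cm water at 28–33 °C day and 20–26 °C night. Compound in acetone/water (50/50 v/v) added gently to the water surface at the stated rate 5 days after transplanting.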

Pontederia vaginalis [2] = assay: Herbicidal activity against Monochoria vaginalis assessed as visual damage 125 g/ha measured after 3 weeks; format: functional, organism-based; how it was run: as §1
Rotala indica [3] = assay: Herbicidal activity against Rotala indica assessed as visual damage 250 g/ha measured after 3 weeks; format: functional, organism-based; how it was run: as §1
Oryza sativa [4] = assay: Toxicity in transplanted Oryza sativa (rice) assessed as visual damage 1000 g/ha measured after 5 days after transplanting; format: organism-based; details: in vivo, 120 h
How it was run: (§2)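 Transplanted rice grown in flooded greenhouse pots (3 cm water; 28–33 °C day, 20–26 °C night; soil 1.5% total carbon, pH 5.6). Compound in acetone/water (50/50 v/v) applied to the water surface at the stated rate 5 days after transplanting. Injury scored visually on a 0–100 scale.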

Oryza sativa [5] = assay: Toxicity in transplanted Oryza sativa (rice) assessed as visual damage 62.5 g/ha measured after 5 days after transplanting; format: organism-based; details: in vivo, 120 h; how it was run: as §2
Ludwigia prostrata [6] = assay: Herbicidal activity against Ludwigia prostrata assessed as visual damage 500 g/ha measured after 3 weeks; format: functional, organism-based; how it was run: as §1
Cyperus difformis [7] = assay: Herbicidal activity against Cyperus difformis assessed as visual damage 62.5 g/ha measured after 3 weeks; format: functional, organism-based; how it was run: as §1
Echinochloa oryzicola [8] = assay: Herbicidal activity against Echinochloa oryzicola assessed as visual damage 125 g/ha measured after 3 weeks; format: functional, organism-based; how it was run: as §1
Echinochloa oryzicola [9] = assay: Herbicidal activity against Echinochloa oryzicola assessed as visual damage 1000 g/ha measured after 3 weeks; format: functional, organism-based; how it was run: as §1
Ludwigia prostrata [10] = assay: Herbicidal activity against Ludwigia prostrata assessed as visual damage 125 g/ha measured after 3 weeks; format: functional, organism-based; how it was run: as §1
Echinochloa crus-galli [11] = assay: Herbicidal activity against 2 to 3 leaf stage Echinochloa crus-galli (barnyard grass) (barnyardgrass) at 62.5 g/ha; format: functional, organism-based
Rotala indica [12] = assay: Herbicidal activity against Rotala indica assessed as visual damage 1000 g/ha measured after 3 weeks; format: functional, organism-based; how it was run: as §1
Pontederia vaginalis [13] = assay: Herbicidal activity against Monochoria vaginalis assessed as visual damage 1000 g/ha measured after 3 weeks; format: functional, organism-based; how it was run: as §1
Cyperus difformis [14] = assay: Herbicidal activity against Cyperus difformis assessed as visual damage 250 g/ha measured after 3 weeks; format: functional, organism-based; how it was run: as §1
[15] = system: Schoenoplectiella juncoides; assay: Herbicidal activity against Schoenoplectiella juncoides assessed as visual damage 62.5 g/ha measured after 3 weeks; format: functional, organism-based; how it was run: as §1
Cyperus difformis [16] = assay: Herbicidal activity against Cyperus difformis assessed as visual damage 500 g/ha measured after 3 weeks; format: functional, organism-based; how it was run: as §1
Echinochloa oryzicola [17] = assay: Herbicidal activity against Echinochloa oryzicola assessed as visual damage 500 g/ha measured after 3 weeks; format: functional, organism-based; how it was run: as §1
Rotala indica [18] = assay: Herbicidal activity against Rotala indica assessed as visual damage 500 g/ha measured after 3 weeks; format: functional, organism-based; how it was run: as §1
[19] = Aquatic toxicity in Daphnia magna; format: organism-based; details: in vivo, other: aquatic exposure
How it was run: (§3)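 Aquatic acute toxicity, given as LC50 in mg/L of test water.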

Pontederia vaginalis [20] = assay: Herbicidal activity against Monochoria vaginalis assessed as visual damage 500 g/ha measured after 3 weeks; format: functional, organism-based; how it was run: as §1
Oryza sativa [21] = assay: Toxicity in transplanted Oryza sativa (rice) assessed as visual damage 500 g/ha measured after 5 days after transplanting; format: organism-based; details: in vivo, 120 h; how it was run: as §2
Cyperus difformis [22] = assay: Herbicidal activity against Cyperus difformis assessed as visual damage 125 g/ha measured after 3 weeks; format: functional, organism-based; how it was run: as §1
[23] = Aquatic toxicity in Oryzias latipes (Japanese medaka); format: organism-based; details: in vivo, other: aquatic exposure; how it was run: as §3
Cyperus difformis [24] = assay: Herbicidal activity against Cyperus difformis assessed as visual damage 1000 g/ha measured after 3 weeks; format: functional, organism-based; how it was run: as §1
[25] = Genotoxicity inCricetulus griseus lung fibroblast assessed as chromosome aberration; format: toxicity, cell-based, Cricetulus griseus; details: chinese hamster
How it was run: (§4)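 CHL (Chinese hamster lung fibroblast) cells kept in minimum essential medium with 5% fetal bovine serum. Harvested with 0.2% trypsin, seeded onto 50-mm dishes, and grown at 37 °C in humidified 5% CO₂/95% air.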

Oryza sativa [26] = assay: Toxicity in transplanted Oryza sativa (rice) assessed as visual damage 250 g/ha measured after 5 days after transplanting; format: organism-based; details: in vivo, 120 h; how it was run: as §2
[27] = system: Schoenoplectiella juncoides; assay: Herbicidal activity against Schoenoplectiella juncoides assessed as visual damage 125 g/ha measured after 3 weeks; format: functional, organism-based; how it was run: as §1
Pontederia vaginalis [28] = assay: Herbicidal activity against Monochoria vaginalis assessed as visual damage 250 g/ha measured after 3 weeks; format: functional, organism-based; how it was run: as §1
Ludwigia prostrata [29] = assay: Herbicidal activity against Ludwigia prostrata assessed as visual damage 1000 g/ha measured after 3 weeks; format: functional, organism-based; how it was run: as §1
Oryza sativa [30] = assay: Toxicity in transplanted Oryza sativa (rice) assessed as visual damage 125 g/ha measured after 5 days after transplanting; format: organism-based; details: in vivo, 120 h; how it was run: as §2
Echinochloa crus-galli [31] = assay: Herbicidal activity against 4 leaf stage Echinochloa crus-galli (barnyard grass) (barnyardgrass) at 250 g/ha; format: functional, organism-based
Ludwigia prostrata [32] = assay: Herbicidal activity against Ludwigia prostrata assessed as visual damage 250 g/ha measured after 3 weeks; format: functional, organism-based; how it was run: as §1
Murdannia keisak [33] = assay: Herbicidal activity against Murdannia keisak assessed as visual damage 250 g/ha measured after 3 weeks; format: functional, organism-based; how it was run: as §1
[34] = Genotoxicity in Cricetulus griseus lung fibroblast assessed as mutation; format: toxicity, cell-based; details: chinese hamster; how it was run: as §4
Ludwigia prostrata [35] = assay: Herbicidal activity against Ludwigia prostrata assessed as visual damage 62.5 g/ha measured after 3 weeks; format: functional, organism-based; how it was run: as §1
[36] = system: Schoenoplectiella juncoides; assay: Herbicidal activity against Schoenoplectiella juncoides assessed as visual damage 250 g/ha measured after 3 weeks; format: functional, organism-based; how it was run: as §1
Murdannia keisak [37] = assay: Herbicidal activity against Murdannia keisak assessed as visual damage 62.5 g/ha measured after 3 weeks; format: functional, organism-based; how it was run: as §1
Rotala indica [38] = assay: Herbicidal activity against Rotala indica assessed as visual damage 125 g/ha measured after 3 weeks; format: functional, organism-based; how it was run: as §1
[39] = Acute toxicity in Mus musculus (mouse); format: organism-based; details: in vivo
How it was run: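 Acute toxicity in mice, given as LD50 in mg/kg.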

Murdannia keisak [40] = assay: Herbicidal activity against Murdannia keisak assessed as visual damage 125 g/ha measured after 3 weeks; format: functional, organism-based; how it was run: as §1

For `Cc1ccsc1C1=NOC(C)(COCc2c(F)cccc2F)C1` (stereo not given), the Activity (Echinochloa oryzicola [1]) was “Active”, the Activity (Pontederia vaginalis [2]) was “Active” and the Activity (Rotala indica [3]) was “Active”. For the same molecule, the Activity (Oryza sativa [4]) was “Non-toxic”, the Activity (Oryza sativa [5]) was “Non-toxic” and the Activity (Ludwigia prostrata [6]) was “Active”. The Activity (Cyperus difformis [7]) was “Active”, the Activity (Echinochloa oryzicola [8]) was “Active” and the Activity (Echinochloa oryzicola [9]) was “Active”. For the same molecule, the Activity (Ludwigia prostrata [10]) was “Active”, the Activity (Echinochloa crus-galli [11]) was “Active” and the Activity (Rotala indica [12]) was “Active”. For the same molecule, the Activity (Pontederia vaginalis [13]) was “Active”, the Activity (Cyperus difformis [14]) was “Active” and the Activity [15] was “inactive”. For the same molecule, the Activity (Cyperus difformis [16]) was “Active”, the Activity (Echinochloa oryzicola [17]) was “Active” and the Activity (Rotala indica [18]) was “Active”. For the same molecule, the LC50 [19] was 2.7 mg/L (≈ 8 µM), the Activity (Pontederia vaginalis [20]) was “Active” and the Activity (Oryza sativa [21]) was “Non-toxic”. For the same molecule, the Activity (Cyperus difformis [22]) was “Active”, the LC50 [23] was 1.9 mg/L (≈ 5.63 µM) and the Activity (Cyperus difformis [24]) was “Active”. The Activity [25] was “Non-toxic”, the Activity (Oryza sativa [26]) was “Non-toxic” and the Activity [27] was “inactive”. For the same molecule, the Activity (Pontederia vaginalis [28]) was “Active”, the Activity (Ludwigia prostrata [29]) was “Active” and the Activity (Oryza sativa [30]) was “Non-toxic”. For the same molecule, the Activity (Echinochloa crus-galli [31]) was “Active”, the Activity (Ludwigia prostrata [32]) was “Active” and the Activity (Murdannia keisak [33]) was “inactive”. For the same molecule, the Activity [34] was “Non-toxic”, the Activity (Ludwigia prostrata [35]) was “Active” and the Activity [36] was “inactive”. For the same molecule, the Activity (Murdannia keisak [37]) was “inactive”, the Activity (Rotala indica [38]) was “Active” and the LD50 [39] was 5000 mg/kg. The Activity (Murdannia keisak [40]) was “inactive”.

From ChEMBL document CHEMBL3046200, “5-(2,6-difluorobenzyl)oxymethyl-5-methyl-3-(3-methylthiophen-2-yl)- 1,2-isoxazoline as a useful rice herbicide” (J Agric Food Chem, 2005)
